The source made the active and inactive calls. The calls are words filed in the database; no cut-off is given here.
Key:
[1] = system: HEp-2; assay: Induction of apoptosis in human Hep2 cells assessed as viable cell level after 24 hrs by annexin V-FITC and propidium iodide staining based flow cytometry; type: functional
Summary of the method: (§1)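 Hep2 seeded at 2-3 × 10^6 per flask, treated 24 h at several concentrations; cisplatin 200 µM positive control; cells in HEPES pH 7.4/NaCl/CaCl2 buffer stained with annexin V-FITC 100 ng/mL and PI 0.1 µg/mL, 15 min room temperature, dark; flow cytometry quadrants; three experiments in duplicate.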

[2] = system: HEp-2; assay: Induction of apoptosis in human Hep2 cells assessed as late apoptotic cells level after 24 hrs by annexin V-FITC and propidium iodide staining based flow cytometry; type: functional; summary of the method: as §1
[3] = system: HEp-2; assay: Induction of apoptosis in human Hep2 cells assessed as necrotic cells level after 24 hrs by annexin V-FITC and propidium iodide staining based flow cytometry; type: functional; summary of the method: as §1
[4] = system: HT-29; assay: Cytotoxicity against human HT-29 cells after 24 hrs at 37 degC by MTT assay; type: functional; settings: for IC50: HT-29, 24 h, read-out: ID50 (the source's name)
Summary of the method: (§2)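 Vero and HT-29 grown in DMEM/10% FBS, Hep2 in EMEM/10% FBS; seeded at 2 × 10^4 (Vero, Hep2) or 3 × 10^4 (HT-29) cells/mL; exposed 24 h to 0.2–50 µg/mL compound, final DMSO 1%; MTT 1 mg/mL 2 h at 37 °C, formazan in DMSO, OD 540 nm; % of DMSO control; ID50 by probit; triplicate wells, three repeats.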

[5] = system: Candida albicans; assay: Antifungal activity against Candida albicans ATCC 10231 after 48 hrs by broth microdilution method; type: functional; settings: ATCC 10231, 48 h, read-out: ID50 (the source's name)
[6] = system: Escherichia coli; assay: Antibacterial activity against Escherichia coli ATCC 35218 after 18 to 24 hrs by broth microdilution method; type: functional; settings: read-out: ID50 (the source's name)
[7] = (§3) Cytotoxicity against african green monkey Vero cells after 24 hrs at 37 degC by MTT assay; type: cell-based; settings: chlorocebus sabaeus, Vero cells; read-out: ID50; summary of the method: as §2
[8] = system: Staphylococcus aureus; assay: Antibacterial activity against Staphylococcus aureus ATCC 25923 after 18 to 24 hrs by broth microdilution method; type: functional; settings: read-out: ID50 (the source's name)
[9] = system: HEp-2; assay: Cytotoxicity against human Hep2 cells after 24 hrs at 37 degC by MTT assay; type: functional; settings: for IC50: HEp-2, 24 h, read-out: ID50 (the source's name); summary of the method: as §2
[10] = system: Pseudomonas aeruginosa; assay: Antibacterial activity against Pseudomonas aeruginosa ATCC 27853 after 18 to 24 hrs by broth microdilution method; type: functional; settings: read-out: ID50 (the source's name)
[11] = system: HEp-2; assay: Induction of apoptosis in human Hep2 cells assessed as early apoptotic cells level after 24 hrs by annexin V-FITC and propidium iodide staining based flow cytometry; type: functional; summary of the method: as §1
[12] = system: HT-29; assay: Induction of apoptosis in human HT-29 cells assessed as late apoptotic cells level after 24 hrs by annexin V-FITC and propidium iodide staining based flow cytometry; type: functional
Summary of the method: as §1, with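 “HT-29” for “Hep2”, “flask in 10% FBS-DMEM,” for “flask,”, “etoposide (12.5–50 µg/mL)” for “cisplatin 200 µM”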

[13] = system: HT-29; assay: Induction of apoptosis in human HT-29 cells assessed as early apoptotic cells level after 24 hrs by annexin V-FITC and propidium iodide staining based flow cytometry; type: functional
Summary of the method: as §1, with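 “HT-29” for “Hep2”, “flask in 10% FBS-DMEM,” for “flask,”, “etoposide (12.5–50 µg/mL)” for “cisplatin 200 µM”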

[14] = system: HT-29; assay: Induction of apoptosis in human HT-29 cells assessed as viable cell level after 24 hrs by annexin V-FITC and propidium iodide staining based flow cytometry; type: functional
Summary of the method: as §1, with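 “HT-29” for “Hep2”, “flask in 10% FBS-DMEM,” for “flask,”, “etoposide (12.5–50 µg/mL)” for “cisplatin 200 µM”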

[15] = system: HT-29; assay: Induction of apoptosis in human HT-29 cells assessed as necrotic cells level after 24 hrs by annexin V-FITC and propidium iodide staining based flow cytometry; type: functional
Summary of the method: as §1, with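 “HT-29” for “Hep2”, “flask in 10% FBS-DMEM,” for “flask,”, “etoposide (12.5–50 µg/mL)” for “cisplatin 200 µM”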

[16] = system: Vero; assay: as §3; type: cell-based; settings: chlorocebus sabaeus, vero, 24 h; summary of the method: as §2

| SMILES | Activity [1] | Activity [2] | Activity [3] | ID50 [4] | IC50 [5] | IC50 [6] | CC50 at 24 h [7] | IC50 [8] | IC50 [9] | IC50 [10] | Activity [11] | IC50 [4] | ID50 [9] | Activity [12] | Activity [13] | Activity [14] | Activity [15] | ID50 [16] |
| --- | --- | --- | --- | --- | --- | --- | --- | --- | --- | --- | --- | --- | --- | --- | --- | --- | --- | --- |
| CC1(C)COP2(=NP34=NP5(=N2)NCCCN5CCCCN3CCCN4)OC1 (stereo unspecified) | 19.39% | 3.32% | 0% | inactive | > 250 µg/mL | > 250 µg/mL | 5880 nM | > 250 µg/mL | 3230 nM | > 250 µg/mL | 77.29% | – | – | – | – | – | – | – |
| ClP1(Cl)=NP2(=NP(Sc3ccccc3)(Sc3ccccc3)=N1)NCCCN2CCCCN1CCCNP12=NP(Sc1ccccc1)(Sc1ccccc1)=NP(Cl)(Cl)=N2 (stereo unspecified) | – | – | – | – | > 250 µg/mL | > 250 µg/mL | 3350 nM | > 250 µg/mL | – | > 250 µg/mL | – | 1960 nM | inactive | – | – | – | – | – |
| FC1(F)COP2(=NP34=NP5(=N2)NCCCN5CCCCN3CCCN4)OCC1(F)F (stereo unspecified) | 32.78% | 5.34% | 1.1% | inactive | > 250 µg/mL | > 250 µg/mL | 5410 nM | > 250 µg/mL | 3390 nM | > 250 µg/mL | 60.78% | – | – | – | – | – | – | – |
| c1ccc(NP2(Nc3ccccc3)=NP34=NP5(=N2)NCCCN5CCCCN3CCCN4)cc1 (stereo unspecified) | – | – | – | – | > 250 µg/mL | > 250 µg/mL | 6550 nM | > 250 µg/mL | – | > 250 µg/mL | – | 4580 nM | inactive | 0.35% | 80.1% | 18.2% | 1.35% | – |
| ClP1(Cl)=NP2(=NP(Nc3ccccc3)(Nc3ccccc3)=N1)NCCCN2CCCCN1CCCNP12=NP(Nc1ccccc1)(Nc1ccccc1)=NP(Cl)(Cl)=N2 (stereo unspecified) | – | – | – | inactive | > 250 µg/mL | > 250 µg/mL | – | > 250 µg/mL | – | > 250 µg/mL | – | – | inactive | – | – | – | – | Non-toxic |
| FC1(F)COP2(=NP(Cl)(Cl)=NP3(=N2)NCCCN3CCCCN2CCCNP23=NP(Cl)(Cl)=NP2(=N3)OCC(F)(F)C(F)(F)CO2)OCC1(F)F (stereo unspecified) | – | – | – | – | > 250 µg/mL | > 250 µg/mL | 1310 nM | > 250 µg/mL | – | > 250 µg/mL | – | 2330 nM | inactive | 0.53% | 81.42% | 17.25% | 0.8% | – |
| FC1(F)COP2(Cl)=NP(Cl)(=NP3(=N2)NCCCN3CCCCN2CCCNP23=NP2(Cl)=NP(Cl)(=N3)OCC(F)(F)C(F)(F)CO2)OCC1(F)F (stereo unspecified) | – | – | – | inactive | > 250 µg/mL | > 250 µg/mL | 1610 nM | > 250 µg/mL | 2630 nM | > 250 µg/mL | – | – | – | – | – | – | – | – |
| CC1(C)COP2(=NP(Cl)(Cl)=NP3(=N2)NCCCN3CCCCN2CCCNP23=NP2(=NP(Cl)(Cl)=N3)OCC(C)(C)CO2)OC1 (stereo unspecified) | – | – | – | – | > 250 µg/mL | > 250 µg/mL | 2650 nM | > 250 µg/mL | – | > 250 µg/mL | – | 2750 nM | inactive | 1.97% | 63.78% | 32.84% | 1.41% | – |

From ChEMBL document CHEMBL2021912, “Synthesis, cytotoxicity and apoptosis of cyclotriphosphazene compounds as anti-cancer agents” (Eur J Med Chem, 2012)
